Experimental data as given in PubChem BioAssay AID624313 (The Scripps Research Institute Molecular Screening Center, 2012).
Active and inactive are the calls of the source.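 Rule for the calls: active = reporter absorbance over solvent-only wells above 1.25 at every tested dose; inactive = the rest.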

Test system: HEK293 CYP11A1 promoter CAT reporter, ELISA absorbance
Assay: activators of CYP11A1 promoter CAT reporter, late-stage follow-up, counter-screen for DAX1 inhibitor project, cell-based, absorbance, HEK293 (AID 624313)
Details: at 100 µM (top of the series)
Method in brief: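 Test system: transfected HEK293 with CYP11A1-promoter CAT reporter / Doses: 3-point twofold dilution series, nominal top 100 µM / Detection: colorimetric enzyme immunoassay of CAT protein, absorbance / Read-out: CAT signal relative to DMSO-treated wells / Benchmarks: pSG5 empty-vector positive control, DMSO reference / Replication: triplicate per dose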

Question: For Cn1c(=O)n(C)c2cc(C(=O)Nc3ccc4c(c3)OCCO4)ccc21, which relative activity ratio is on record?
Answer: 0.27 (inactive)

Question: Cn1c(=O)n(C)c2cc(C(=O)Nc3ccc4c(c3)OCO4)ccc21 was tested. Which relative activity ratio did it give?
Answer: 0.52 (inactive)
